The nature of assay [1]: Cytotoxicity against human HCT8 cells under normoxic condition after 2 days by crystal violet method. The note with it: HCT-8, 2 d.
Assay [2] can be described thus: Cytotoxicity against human HCT8 cells under hypoxic condition […] by crystal violet method. It is filed as functional, cell-based. As to conditions: HCT-8. In a few lines:
(§1)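 HCT-8 or PANC-1 cells seeded at 2 × 10^4 per well in duplicate plates and preincubated 24 h to adhere. Serially diluted samples added, then cultures held 2 d either normoxic (5% CO2) or hypoxic (1% O2, modular chamber with oxygen indicator). Viability read by crystal violet staining under normoxic conditions.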

Assay [3] can be described thus: Cytotoxicity against human PANC1 cells under hypoxic condition […] by crystal violet method. It is filed as functional, cell-based. The note with it: PANC-1. The gist of the method: as §1
Assay [4] in a line: Cytotoxicity against human PANC1 cells under normoxic condition after 2 days by crystal violet method. As to conditions: PANC-1, 2 d.
The next assay has as its system PANC-1. As to the kind of experiment: Selectivity index, ratio of IC50 for human PANC1 cells under normoxic condition to IC50 for human PANC1 cells under hypoxic condition. It is filed as functional.
The subject of the next assay is HCT-8. As to the kind of experiment: Selectivity index, ratio of IC50 for human HCT8 cells under normoxic condition to IC50 for human HCT8 cells under hypoxic condition. It is filed as functional.

A value given as a limit tells only on which side of the number the result lay.

On to `COc1cccc2c1C(=O)c1c(O)c3c(c(O)c1C2=O)C[C@@](O)(C(=O)CO)C[C@@H]3O[C@H]1C[C@H](N)[C@H](O)[C@H](C)O1` [DOXORUBICIN], for which the IC50 – broadly, the concentration that inhibits the measured activity by half – in assay [1] stood at 2.4 µM; in assay [2], 19.6 µM; in assay [3], 5.4 µM; in assay [4], 1.1 µM. The “Ratio IC50” value stood at 0.21 in the assay with PANC-1 and 0.12 in the assay on HCT-8.
For `C=C1/C=C/C(=O)N(C)CC(=O)N[C@H]([C@@H](O)C(N)=O)C(=O)O[C@@H]([C@H](C)CCCCCCCCCCCCCC(C)C)[C@H](C)C(=O)N1`, the IC50 came out at 9.4 µM in assay [1], 1.8 µM in assay [2], 4.7 µM in assay [3] and 17.9 µM in assay [4]. The “Ratio IC50” value with PANC-1 came out at 3.8; with HCT-8, 5.2.
On to `CC(C)CCCCCCCCCCC[C@@H](C)[C@@H]1OC(=O)[C@@H]([C@@H](O)C(N)=O)NC(=O)CN(C)C(=O)CCC(C)NC(=O)[C@H]1C` (stereo not given in full), for which the IC50 is 27.7 µM in assay [1], 6.5 µM in assay [2], 75.4 µM in assay [3] and 19.3 µM in assay [4]. For the same molecule, the “Ratio IC50” value with PANC-1 was determined as 0.26; with HCT-8, 4.3.
In the case of `C=C1/C=C/C(=O)N(C)CC(=O)NC(C(O)C(N)=O)C(=O)OC(C(C)CCCCCCCCCCCCC(C)C)C(C)C(=O)N1` (stereo not given), the IC50 in assay [1] came to 2.1 µM; in assay [2] it was 0.21 µM; in assay [3], 0.71 µM; in assay [4] it was 3.1 µM. Moreover, the “Ratio IC50” value in the assay on PANC-1 worked out at 4.3; in the assay with HCT-8, 10.
For the molecule `CC(C)CCCCCCCCCCC[C@@H](C)[C@H](O)[C@H](C)C(=O)NC(C)CCC(=O)N(C)CC(=O)N[C@@H](C(=O)O)[C@@H](O)C(N)=O` (stereo not given in full), the IC50 is 33.9 µM in assay [1], 63.4 µM in assay [2], over 80 µM in assay [3] and 27.4 µM in assay [4]. The “Ratio IC50” value in the assay with HCT-8 is 0.54.
Consider `C=C1/C=C/C(=O)N(C)CC(=O)N[C@H]([C@@H](O)C(N)=O)C(=O)O[C@@H]([C@H](C)CCCCCCCCCCCC(C)C)[C@H](C)C(=O)N1`, for which the IC50 worked out at 3.9 µM in assay [1], 0.3 µM in assay [2], 0.37 µM in assay [3] and 2.3 µM in assay [4]. Also, the figures for the “Ratio IC50” value in the assay with PANC-1 and in the assay with HCT-8 were 6.3 and 12.8, respectively.

(Values after ChEMBL document CHEMBL3351538, “Complete stereochemistry and preliminary structure-activity relationship of rakicidin A, a hypoxia-selective cytotoxin from Micromonospora sp” (J Nat Prod, 2014).)
